“And” between values parts separate entries of the source, which are not always exact repeats. Equal values may be shown once.
What was measured:
Type in all cases: toxicity, cell-based
[1] = test system: HEK-293T; test: Multiplex assay against HEK293T; details: human, number of replicates 2
Outline: (§1)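 Live cells were stained at seeding with Hoechst33342, BioTracker Green Microtubule Cytoskeleton Dye, MitoTracker Red and Annexin V Alexa Fluor 680, then imaged on a CQ1 microscope at 37°C and 5% CO2 after compound addition. CellPathfinder machine-learning gating split cells into Hoechst high-intensity objects or normal cells. Normal cells were split into healthy, pyknosed or fragmented nuclei, and pyknosed cells into mitotic or apoptotic. Tubulin, mitochondrial-mass and membrane-permeability phenotypes are per cents of healthy-nucleus cells.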

[2] = test system: Fibroblast; test: Multiplex assay against human fibroblast; details: number of replicates 2; outline: as §1
[3] = test system: U2OS; test: Multiplex assay against U2OS; details: human, number of replicates 2; outline: as §1
[4] = 12 h, 1 µM, compound concentration 1 uM
[5] = 12 h, 10 µM, compound concentration 10 uM
[6] = 24 h, 1 µM, compound concentration 1 uM
[7] = 24 h, 10 µM, compound concentration 10 uM
[8] = 48 h, 1 µM, compound concentration 1 uM
[9] = 48 h, 10 µM, compound concentration 10 uM

CCN1C(=O)N(c2c(F)c(OC)cc(OC)c2F)Cc2cnc3[nH]c(CN4CCOCC4)cc3c21 [PEMIGATINIB]
Population Apoptotic (%) [1, 4]: 58% and 63% | Population Fragmented Nuclei (%) [1, 4]: 3% | Population Healthy Nuclei (%) [1, 4]: 82% and 83% | Population Hoechst High Intensity Objects (%) [1, 4]: 7% and 9% | Population Membrane Permeable-Phenotype (%) [1, 4]: 3% and 0% | Population Mitochondria Different-Phenotype (%) [1, 4]: 15% and 20% | Population Mitotic Cells (%) [1, 4]: 41% and 36% | Population Normal (%) [1, 4]: 92% and 90% | Population Pyknosed Nuclei (%) [1, 4]: 13% | Population Tubulin-Different-Phenotype (%) [1, 4]: 51% and 60% | Total Cell Count [1, 4]: 617 and 677 | Population Apoptotic (%) [1, 5]: 64% and 53% | Population Fragmented Nuclei (%) [1, 5]: 4% and 2% | Population Healthy Nuclei (%) [1, 5]: 83% and 87% | Population Hoechst High Intensity Objects (%) [1, 5]: 12% and 8% | Population Membrane Permeable-Phenotype (%) [1, 5]: 2% | Population Mitochondria Different-Phenotype (%) [1, 5]: 31% and 18% | Population Mitotic Cells (%) [1, 5]: 35% and 46% | Population Normal (%) [1, 5]: 87% and 91% | Population Pyknosed Nuclei (%) [1, 5]: 11% and 9% | Population Tubulin-Different-Phenotype (%) [1, 5]: 77% and 68% | Total Cell Count [1, 5]: 550 and 620 | Population Apoptotic (%) [1, 6]: 41% and 56% | Population Fragmented Nuclei (%) [1, 6]: 8% and 7% | Population Healthy Nuclei (%) [1, 6]: 82% and 83% | Population Hoechst High Intensity Objects (%) [1, 6]: 7% and 8% | Population Membrane Permeable-Phenotype (%) [1, 6]: 3% and 1% | Population Mitochondria Different-Phenotype (%) [1, 6]: 7% and 5% | Population Mitotic Cells (%) [1, 6]: 58% and 43% | Population Normal (%) [1, 6]: 92% and 91% | Population Pyknosed Nuclei (%) [1, 6]: 9% | Population Tubulin-Different-Phenotype (%) [1, 6]: 29% and 30% | Total Cell Count [1, 6]: 1042 and 1171 | Population Apoptotic (%) [1, 7]: 52% and 58% | Population Fragmented Nuclei (%) [1, 7]: 4% and 5% | Population Healthy Nuclei (%) [1, 7]: 86% and 89% | Population Hoechst High Intensity Objects (%) [1, 7]: 12% and 11% | Population Membrane Permeable-Phenotype (%) [1, 7]: 1% | Population Mitochondria Different-Phenotype (%) [1, 7]: 19% and 16% | Population Mitotic Cells (%) [1, 7]: 47% and 41% | Population Normal (%) [1, 7]: 87% and 88% | Population Pyknosed Nuclei (%) [1, 7]: 8% and 4% | Population Tubulin-Different-Phenotype (%) [1, 7]: 71% and 61% | Total Cell Count [1, 7]: 678 and 726 | Population Apoptotic (%) [1, 8]: 17% | Population Fragmented Nuclei (%) [1, 8]: 14% and 12% | Population Healthy Nuclei (%) [1, 8]: 83% and 84% | Population Hoechst High Intensity Objects (%) [1, 8]: 7% and 9% | Population Membrane Permeable-Phenotype (%) [1, 8]: 6% and 2% | Population Mitochondria Different-Phenotype (%) [1, 8]: 0% | Population Mitotic Cells (%) [1, 8]: 82% | Population Normal (%) [1, 8]: 92% and 90% | Population Pyknosed Nuclei (%) [1, 8]: 2% and 3% | Population Tubulin-Different-Phenotype (%) [1, 8]: 10% and 18% | Total Cell Count [1, 8]: 2805 and 2683 | Population Apoptotic (%) [1, 9]: 33% and 24% | Population Fragmented Nuclei (%) [1, 9]: 9% and 10% | Population Healthy Nuclei (%) [1, 9]: 87% and 86% | Population Hoechst High Intensity Objects (%) [1, 9]: 13% and 12% | Population Membrane Permeable-Phenotype (%) [1, 9]: 3% and 4% | Population Mitochondria Different-Phenotype (%) [1, 9]: 2% and 4% | Population Mitotic Cells (%) [1, 9]: 66% and 75% | Population Normal (%) [1, 9]: 86% and 87% | Population Pyknosed Nuclei (%) [1, 9]: 3% | Population Tubulin-Different-Phenotype (%) [1, 9]: 55% | Total Cell Count [1, 9]: 1120 and 944 | Population Apoptotic (%) [2, 4]: 60% and 45% | Population Fragmented Nuclei (%) [2, 4]: 8% | Population Healthy Nuclei (%) [2, 4]: 75% and 58% | Population Hoechst High Intensity Objects (%) [2, 4]: 0% | Population Membrane Permeable-Phenotype (%) [2, 4]: 3% and 8% | Population Mitochondria Different-Phenotype (%) [2, 4]: 1% | Population Mitotic Cells (%) [2, 4]: 40% and 54% | Population Normal (%) [2, 4]: 99% and 100% | Population Pyknosed Nuclei (%) [2, 4]: 15% and 33% | Population Tubulin-Different-Phenotype (%) [2, 4]: 13% and 14% | Total Cell Count [2, 4]: 220 and 246 | Population Apoptotic (%) [2, 5]: 57% and 38% | Population Fragmented Nuclei (%) [2, 5]: 12% and 20% | Population Healthy Nuclei (%) [2, 5]: 53% and 51% | Population Hoechst High Intensity Objects (%) [2, 5]: 0% | Population Membrane Permeable-Phenotype (%) [2, 5]: 8% and 12% | Population Mitochondria Different-Phenotype (%) [2, 5]: 1% and 4% | Population Mitotic Cells (%) [2, 5]: 42% and 61% | Population Normal (%) [2, 5]: 100% | Population Pyknosed Nuclei (%) [2, 5]: 33% and 28% | Population Tubulin-Different-Phenotype (%) [2, 5]: 37% and 26% | Total Cell Count [2, 5]: 134 and 190 | Population Apoptotic (%) [2, 6]: 72% and 67% | Population Fragmented Nuclei (%) [2, 6]: 8% and 7% | Population Healthy Nuclei (%) [2, 6]: 76% and 61% | Population Hoechst High Intensity Objects (%) [2, 6]: 0% | Population Membrane Permeable-Phenotype (%) [2, 6]: 5% and 7% | Population Mitochondria Different-Phenotype (%) [2, 6]: 1% and 0% | Population Mitotic Cells (%) [2, 6]: 27% and 32% | Population Normal (%) [2, 6]: 99% and 100% | Population Pyknosed Nuclei (%) [2, 6]: 15% and 30% | Population Tubulin-Different-Phenotype (%) [2, 6]: 7% and 14% | Total Cell Count [2, 6]: 237 and 226 | Population Apoptotic (%) [2, 7]: 69% and 46% | Population Fragmented Nuclei (%) [2, 7]: 16% and 20% | Population Healthy Nuclei (%) [2, 7]: 57% and 50% | Population Hoechst High Intensity Objects (%) [2, 7]: 0% | Population Membrane Permeable-Phenotype (%) [2, 7]: 3% and 5% | Population Mitochondria Different-Phenotype (%) [2, 7]: 3% | Population Mitotic Cells (%) [2, 7]: 30% and 53% | Population Normal (%) [2, 7]: 100% | Population Pyknosed Nuclei (%) [2, 7]: 26% and 28% | Population Tubulin-Different-Phenotype (%) [2, 7]: 29% and 11% | Total Cell Count [2, 7]: 136 and 182 | Population Apoptotic (%) [2, 8]: 75% and 71% | Population Fragmented Nuclei (%) [2, 8]: 10% | Population Healthy Nuclei (%) [2, 8]: 76% and 60% | Population Hoechst High Intensity Objects (%) [2, 8]: 0% | Population Membrane Permeable-Phenotype (%) [2, 8]: 5% and 3% | Population Mitochondria Different-Phenotype (%) [2, 8]: 0% | Population Mitotic Cells (%) [2, 8]: 24% and 28% | Population Normal (%) [2, 8]: 99% | Population Pyknosed Nuclei (%) [2, 8]: 13% and 28% | Population Tubulin-Different-Phenotype (%) [2, 8]: 5% and 8% | Total Cell Count [2, 8]: 240 and 232 | Population Apoptotic (%) [2, 9]: 81% and 83% | Population Fragmented Nuclei (%) [2, 9]: 17% and 25% | Population Healthy Nuclei (%) [2, 9]: 57% and 51% | Population Hoechst High Intensity Objects (%) [2, 9]: 0% | Population Membrane Permeable-Phenotype (%) [2, 9]: 5% and 8% | Population Mitochondria Different-Phenotype (%) [2, 9]: 1% | Population Mitotic Cells (%) [2, 9]: 18% and 16% | Population Normal (%) [2, 9]: 100% | Population Pyknosed Nuclei (%) [2, 9]: 25% and 22% | Population Tubulin-Different-Phenotype (%) [2, 9]: 25% and 18% | Total Cell Count [2, 9]: 128 and 166 | Population Apoptotic (%) [3, 4]: 83% and 63% | Population Fragmented Nuclei (%) [3, 4]: 7% and 3% | Population Healthy Nuclei (%) [3, 4]: 82% and 90% | Population Hoechst High Intensity Objects (%) [3, 4]: 0% | Population Membrane Permeable-Phenotype (%) [3, 4]: 0% and 1% | Population Mitochondria Different-Phenotype (%) [3, 4]: 0% and 1% | Population Mitotic Cells (%) [3, 4]: 16% and 36% | Population Normal (%) [3, 4]: 100% | Population Pyknosed Nuclei (%) [3, 4]: 9% and 5% | Population Tubulin-Different-Phenotype (%) [3, 4]: 64% and 80% | Population Apoptotic (%) [3, 5]: 33% and 74% | Population Healthy Nuclei (%) [3, 5]: 45% and 78% | Population Hoechst High Intensity Objects (%) [3, 5]: 0% | Population Membrane Permeable-Phenotype (%) [3, 5]: 0% and 5% | Population Mitochondria Different-Phenotype (%) [3, 5]: 0% | Population Mitotic Cells (%) [3, 5]: 66% and 25% | Population Normal (%) [3, 5]: 100% | Population Pyknosed Nuclei (%) [3, 5]: 29% and 15% | Population Tubulin-Different-Phenotype (%) [3, 5]: 64% and 52% | Population Apoptotic (%) [3, 6]: 54% and 90% | Population Fragmented Nuclei (%) [3, 6]: 6% and 2% | Population Healthy Nuclei (%) [3, 6]: 81% and 89% | Population Hoechst High Intensity Objects (%) [3, 6]: 0% | Population Membrane Permeable-Phenotype (%) [3, 6]: 1% and 2% | Population Mitochondria Different-Phenotype (%) [3, 6]: 0% and 2% | Population Normal (%) [3, 6]: 100% and 99% | Population Pyknosed Nuclei (%) [3, 6]: 12% and 7% | Population Tubulin-Different-Phenotype (%) [3, 6]: 66% and 78% | Total Cell Count [3, 6]: 91 and 271 | Population Apoptotic (%) [3, 7]: 80% and 78% | Population Fragmented Nuclei (%) [3, 7]: 14% and 6% | Population Healthy Nuclei (%) [3, 7]: 48% and 72% | Population Hoechst High Intensity Objects (%) [3, 7]: 0% and 1% | Population Membrane Permeable-Phenotype (%) [3, 7]: 0% and 5% | Population Mitochondria Different-Phenotype (%) [3, 7]: 0% and 4% | Population Mitotic Cells (%) [3, 7]: 20% and 21% | Population Normal (%) [3, 7]: 100% and 98% | Population Pyknosed Nuclei (%) [3, 7]: 37% and 21% | Population Tubulin-Different-Phenotype (%) [3, 7]: 69% and 56% | Population Apoptotic (%) [3, 8]: 50% and 76% | Population Fragmented Nuclei (%) [3, 8]: 8% and 2% | Population Healthy Nuclei (%) [3, 8]: 80% and 89% | Population Hoechst High Intensity Objects (%) [3, 8]: 0% | Population Membrane Permeable-Phenotype (%) [3, 8]: 0% and 1% | Population Mitochondria Different-Phenotype (%) [3, 8]: 0% | Population Mitotic Cells (%) [3, 8]: 50% and 23% | Population Normal (%) [3, 8]: 100% and 99% | Population Pyknosed Nuclei (%) [3, 8]: 10% and 8% | Population Tubulin-Different-Phenotype (%) [3, 8]: 72% and 82% | Population Apoptotic (%) [3, 9]: 86% and 82% | Population Fragmented Nuclei (%) [3, 9]: 11% and 6% | Population Healthy Nuclei (%) [3, 9]: 25% and 60% | Population Hoechst High Intensity Objects (%) [3, 9]: 0% | Population Membrane Permeable-Phenotype (%) [3, 9]: 0% and 7% | Population Mitochondria Different-Phenotype (%) [3, 9]: 0% and 5% | Population Mitotic Cells (%) [3, 9]: 13% and 17% | Population Normal (%) [3, 9]: 100% and 99% | Population Pyknosed Nuclei (%) [3, 9]: 63% and 33% | Population Tubulin-Different-Phenotype (%) [3, 9]: 44% and 60%

Source: ChEMBL document CHEMBL5303300, “EUbOPEN Chemogenomics Library - Multiplex” (2023)
